Data on two compounds can be found in ChEMBL document CHEMBL5715948, “Tubastatin, a selective histone deacetylase 6 inhibitor shows anti-inflammatory and anti-rheumatic effects” (Int Immunopharmacol, 2013).

Series [1] concerns RAW264.7. The series is described as follows: Inhibition of LPS-stimulated NO production in mouse RAW264.7 cells at 10 uM pre-incubated for 24 hrs before LPS-stimulation and measured after 24 hrs post LPS challenge by Griess assay. As to conditions: time 48 hrs. Format: functional. Put shortly:
(§1)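 RAW 264.7 cells (1 million) in 24-well plates, 24 h settle, compound 24 h, then LPS 100 ng/ml for 24 h. Medium nitrite measured with Griess reagent (1% sulfanilamide, 0.1% naphthylethylenediamine in 2.5% phosphoric acid), 10 min room temperature, absorbance 570 nm, quantified against sodium nitrite standard curve; mean ± SD, n = 3.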
A general note: Griess reagent forms a coloured azo dye with nitrite.

Series [2] has as its system Rattus norvegicus. Put plainly: Antiinflammatory activity in Wistar rat assessed as inhibition of FCA-induced paw inflammation at 1 mg/kg/day, po […] measured 2 hrs after FCA challenge relative to control. It is filed as functional. Put shortly:
(§2)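 Male Wistar rats (200–225 g) randomized by paw volume, n = 6. Test agent i.p. daily for 5 days or reference oral on day 5; 1 h after dosing on day 5, 100 μg M. tuberculosis in 50 μl IFA injected sub-plantar into both hind paws. Paw volume plethysmometry at 2, 6, 24 h; % inhibition versus vehicle disease control.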

Series [3] deals with Rattus norvegicus. Put plainly: Antiinflammatory activity in Wistar rat assessed as inhibition of FCA-induced paw inflammation at 1 mg/kg/day, po […] measured 6 hrs after FCA challenge relative to control. It is filed as functional. Put shortly: as §2
The test system of series [4] is Rattus norvegicus. Put plainly: Antiinflammatory activity in Wistar rat assessed as inhibition of FCA-induced paw inflammation at 1 mg/kg/day, […] measured 24 hrs after FCA challenge relative to control. It is filed as functional. As to conditions: route po. A digest of the protocol: as §2
Series [5] deals with Mus musculus. Put plainly: Anti-rheumatic activity in DBA1 mouse semi-therapeutic collagen induced arthritis model assessed as inhibition of clinical arthritic scores at 0.1 mg/kg/day, po QD dosed during day 21 to day 36 post immunization by hematoxylin and eosin staining based analysis. It is filed as functional. As to conditions: DBA1, 384 h, time 16 day. Put shortly:
(§3)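 Collagen-induced arthritis in female DBA1 mice: collagen II/CFA intradermal at tail base day 0, collagen/IFA boost day 21, LPS 50 μg i.p. day 28; once-daily dosing day 21 to 36, six per group. Arthritic clinical scores followed daily from day 28 to 37; mean ± SEM versus vehicle-treated disease control.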

Series [6] has as its system Mus musculus. The series is described as follows: Anti-rheumatic activity in DBA1 mouse semi-therapeutic collagen induced arthritis model assessed as inhibition of IL6 level in paw tissues at 0.1 mg/kg/day, po QD dosed during day 21 to day 36 post immunization by ELISA analysis. Format: functional. As to conditions: 384 h, time 16 day. Put shortly: (§4)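 Female DBA1 mice (6–8 weeks) immunized intradermally at tail base on day 0 with bovine type II collagen in CFA, boosted day 21 with collagen in IFA, LPS 50 μg i.p. day 28; dosed day 21–36 (n = 6/group). Day 37 left paws frozen, pulverized in liquid nitrogen, homogenized in T-PER, spun 500 g 10 min 4 °C; supernatant IL-6 by ELISA, normalized per mg protein.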
A general note: An ELISA detects its analyte on a solid surface through an enzyme-linked reagent.

The subject of series [7] is Mus musculus. The series is described as follows: Anti-rheumatic activity in DBA1 mouse semi-therapeutic collagen induced arthritis model assessed as inhibition of histopathological changes (cartilage erosion, synovial hyperplasia and inflammation) at 0.1 mg/kg/day, po QD dosed during day 21 to day 36 post immunization by hematoxylin and eosin staining based analysis. Particulars: DBA1, 384 h, time 16 day. It is filed as functional. A digest of the protocol:
(§5)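 Histopathology in collagen II/CFA-immunized DBA1 mice (day 21 boost, day 28 LPS i.p.), treated day 21–36, n = 6. Right fore and hind paws taken at sacrifice on day 37, paraffin-embedded, sectioned, H&E-stained and scored for cartilage erosion, synovial hyperplasia, pannus and cell infiltration.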

Series [8] concerns Mus musculus. Put plainly: Anti-rheumatic activity in DBA1 mouse semi-therapeutic collagen induced arthritis model assessed as mild cartilaginous change like proteoglycan loss at 0.1 mg/kg/day, po QD dosed during day 21 to day 36 post immunization by Safranin O staining analysis. Format: functional, organism-based. As to conditions: time 16.0 day. Put shortly: (§6)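 Right fore and hind paws from collagen-induced arthritic DBA1 mice (treated day 21–36, sacrificed day 37) paraffin-sectioned and stained with Safranin O to detect proteoglycan/glycosaminoglycan loss in articular cartilage.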

Series [9] in a line: Toxicity in DBA1 mouse semi-therapeutic collagen induced arthritis model assessed as spleen weight at 0.1 mg/kg/day, po QD dosed during day 21 to day 36 post immunization (reference value: 226.4 +/- 11.03 mg). Format: organism-based. As to conditions: in vivo, 384 h, time 16 day.
Series [10] can be described thus: Toxicity in DBA1 mouse semi-therapeutic collagen induced arthritis model assessed as thymus weight at 0.1 mg/kg/day, po QD dosed during day 21 to day 36 post immunization (reference value: 12.20 +/- 1.5 mg). It is filed as organism-based. Particulars: in vivo, 384 h, time 16 day.
Series [11] in a line: Toxicity in DBA1 mouse semi-therapeutic collagen induced arthritis model assessed as change in body weight at 0.1 mg/kg/day, po QD dosed during day 21 to day 36 post immunization (reference value: -25.03 +/- 5.22%). It is filed as organism-based. Particulars: in vivo, 384 h, time 16 day.
The subject of series [12] is THP-1. The series is described as follows: Inhibition of LPS-stimulated TNFalpha production in PMA-activated human THP-1 cells pre-incubated for 24 hrs before LPS-stimulation and measured after 4 hrs post LPS challenge by ELISA. It is filed as functional, cell-based. As to conditions: time 28.0 hrs. A digest of the protocol: (§7)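 THP-1 cells, 10,000/well, differentiated with 32 nM PMA for 24 h, medium replaced and rested 24 h, then compound 24 h before LPS: 10 ng/ml for 4 h (TNF-α) or 100 ng/ml for 8 h (IL-6). Conditioned medium assayed by human ELISA at 450 nm; mean ± SD, n = 3; IC50 from dose–response.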

Series [13] has as its system THP-1. The series is described as follows: Inhibition of LPS-stimulated IL6 production in PMA-activated human THP-1 cells pre-incubated for 24 hrs before LPS-stimulation and measured after 8 hrs post LPS challenge by ELISA. Format: functional, cell-based. Particulars: time 32.0 hrs. Put shortly:
as §7

For series [14], the system named is THP-1. Put plainly: Cytotoxicity in human THP-1 cells at 100 to 100000 nM incubated for 24 hrs by SRB assay. Format: toxicity, cell-based. As to conditions: thp-1, 24 h, 100 µM, dose 100-100000 nM. Put shortly: (§8)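 RAW 264.7 (DMEM) or THP-1 (RPMI-1640) cells, 10% FBS, seeded 10,000/well and exposed 24 h to compound in DMSO over 100–100000 nM. SRB staining, absorbance 530 nm; % survival relative to untreated cells, mean ± SD, n = 3.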
(In general: The SRB assay estimates cell density from bound dye.)

Series [15] has as its system RAW264.7. Put plainly: Cytotoxicity in mouse RAW264.7 cells at 100 to 100000 nM incubated for 24 hrs by SRB assay. Format: toxicity, cell-based. Particulars: raw264.7, 24 h, 100 µM, dose 100-100000 nM. Put shortly: as §8
The test system of series [16] is RAW264.7. The series is described as follows: Inhibition of LPS-stimulated NO production in mouse RAW264.7 cells pre-incubated for 24 hrs before LPS-stimulation and measured after 24 hrs post LPS challenge by Griess assay. Particulars: time 48.0 hrs. It is filed as functional, cell-based. Put shortly: as §1
Series [17] has as its system Rattus norvegicus. The series is described as follows: Antiinflammatory activity in Wistar rat assessed as inhibition of FCA-induced paw inflammation at 30 mg/kg/day, ip for 5 days measured 2 hrs after FCA challenge relative to control. It is filed as functional. Particulars: 120 h, time 5 day. Put shortly:
as §2

For series [18], the system named is Rattus norvegicus. The series is described as follows: Antiinflammatory activity in Wistar rat assessed as inhibition of FCA-induced paw inflammation at 30 mg/kg/day, ip for 5 days and measured 6 hrs after FCA challenge relative to control. It is filed as functional. Particulars: 120 h, time 5 day. Put shortly:
as §2

The subject of series [19] is Rattus norvegicus. Put plainly: Antiinflammatory activity in Wistar rat assessed as inhibition of FCA-induced paw inflammation at 30 mg/kg/day, ip for 5 days and measured 24 hrs after FCA challenge relative to control. Format: functional. Particulars: 120 h, time 5 day. A digest of the protocol:
as §2

Series [20] has as its system Mus musculus. The series is described as follows: Anti-rheumatic activity in DBA1 mouse semi-therapeutic collagen induced arthritis model assessed as inhibition of clinical arthritic scores at 30 mg/kg/day, ip QD dosed during day 21 to day 36 post immunization by hematoxylin and eosin staining based analysis. It is filed as functional. As to conditions: DBA1, 384 h, time 16 day. A digest of the protocol: as §3

Series [21] has as its system Mus musculus. Put plainly: Anti-rheumatic activity in DBA1 mouse semi-therapeutic collagen induced arthritis model assessed as inhibition of IL6 level in paw tissues at 30 mg/kg/day, ip QD dosed during day 21 to day 36 post immunization by ELISA analysis. It is filed as functional. Particulars: 384 h, time 16 day. A digest of the protocol: as §4
Series [22] has as its system Mus musculus. The series is described as follows: Anti-rheumatic activity in DBA1 mouse semi-therapeutic collagen induced arthritis model assessed as inhibition of histopathological changes (cartilage erosion, synovial hyperplasia and inflammation) at 30 mg/kg/day, ip QD dosed during day 21 to day 36 post immunization by hematoxylin and eosin staining based analysis. Format: functional. As to conditions: DBA1, 384 h, time 16 day. A digest of the protocol: as §5

For series [23], the system named is Mus musculus. Put plainly: Anti-rheumatic activity in DBA1 mouse semi-therapeutic collagen induced arthritis model assessed as mild cartilaginous change like proteoglycan loss at 30 mg/kg/day, ip QD dosed during day 21 to day 36 post immunization by Safranin O staining analysis. Particulars: time 16.0 day. Format: functional, organism-based. A digest of the protocol: as §6

Series [24] can be described thus: Toxicity in DBA1 mouse semi-therapeutic collagen induced arthritis model assessed as spleen weight at 30 mg/kg/day, ip QD dosed during day 21 to day 36 post immunization (reference value: 226.4 +/- 11.03 mg). It is filed as organism-based. As to conditions: in vivo, 384 h, time 16 day.
The nature of series [25]: Toxicity in DBA1 mouse semi-therapeutic collagen induced arthritis model assessed as thymus weight at 30 mg/kg/day, ip QD dosed during day 21 to day 36 post immunization (reference value: 12.20 +/- 1.5 mg). Format: organism-based. Particulars: in vivo, 384 h, time 16 day.
A short description of series [26]: Toxicity in DBA1 mouse semi-therapeutic collagen induced arthritis model assessed as change in body weight at 30 mg/kg/day, ip QD dosed during day 21 to day 36 post immunization (reference value: -25.03 +/- 5.22%). It is filed as organism-based. As to conditions: in vivo, 384 h, time 16 day.

Structures are written as SMILES. Calls of active or inactive are those of the source. The rule behind the calls is not given here.

The term inhibition denotes the percentage by which the read-out fell short of the control. For orientation: inhibition in vivo means the share of the control response that was lost under treatment. For the compound `C[C@@H]1C[C@H]2[C@@H]3CCC4=CC(=O)C=C[C@]4(C)[C@@]3(F)[C@@H](O)C[C@]2(C)[C@@]1(O)C(=O)CO` [DEXAMETHASONE], testing at 10 µM in the series with RAW264.7 [1] gave an inhibition of 36%. In addition, the values for the inhibition in vivo at 1 mg/kg/day with Rattus norvegicus [2], in the series on Rattus norvegicus [3] and in the series with Rattus norvegicus [4] were 65.4%, 90.5% and 49.5%, respectively. Besides, the inhibition in vivo at 0.1 mg/kg/day with Mus musculus [5] was 92%; in the series with Mus musculus [6], 66%; with Mus musculus [7], 100%. In addition, the outcome with Mus musculus [8] was Active. Moreover, the Activity in series [9] is 52.5 mg; in series [10] it was 6.5 mg; in series [11], -13.9%.

Take `CN1CCc2c(c3ccccc3n2Cc2ccc(C(=O)NO)cc2)C1` [TUBASTATIN A]: the inhibition entry in the series on THP-1 [12], in the series with THP-1 [13] and in the series with RAW264.7 [16] was “Dose-Dependent Effect” each time. The Activity result in the series with THP-1 [14] was “Non-Toxic”; in the series with RAW264.7 [15] it was “Non-Toxic”; in series [24], 182 mg; in series [25], 17.5 mg; in series [26], -1.07%. In the series with RAW264.7 [1], this compound came in with an inhibition at 10 µM of 66%. Also, the inhibition in vivo at 30 mg/kg/day in the series with Rattus norvegicus [17] worked out at 71.9%; with Rattus norvegicus [18], 40.3%; in the series with Rattus norvegicus [19], 38.6%; in the series on Mus musculus [20], 73%; with Mus musculus [21] it was 59%; in the series with Mus musculus [22] it was 71%. Also, the result in the series with Mus musculus [23] was Active.
